Screening data from PubChem.
Most compounds without a hit are left out; they make up all but 1.4% or so of the library.
NR2E3 ag-1: agonists of human NR2E3 nuclear receptor; Q9Y5X4; inhibition of corepressor binding, % at 3.98 µM; actives 0.35% (n = 360,000); AID 602229; CHO-S Gal4-NCOR/VP16-NR2E3 two-hybrid, luciferase;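 active = inhibition above the mean of all tested compounds plus 3 SD, cut at about 70% in these data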;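 also: 0% = DMSO with NR2E3 transfected cells and 100% = cells lacking NR2E3 construct; higher means lower luciferase signal from less NR2E3 corepressor binding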
Target sequence (Q9Y5X4 whole entry, looked up, the tested form may be a part): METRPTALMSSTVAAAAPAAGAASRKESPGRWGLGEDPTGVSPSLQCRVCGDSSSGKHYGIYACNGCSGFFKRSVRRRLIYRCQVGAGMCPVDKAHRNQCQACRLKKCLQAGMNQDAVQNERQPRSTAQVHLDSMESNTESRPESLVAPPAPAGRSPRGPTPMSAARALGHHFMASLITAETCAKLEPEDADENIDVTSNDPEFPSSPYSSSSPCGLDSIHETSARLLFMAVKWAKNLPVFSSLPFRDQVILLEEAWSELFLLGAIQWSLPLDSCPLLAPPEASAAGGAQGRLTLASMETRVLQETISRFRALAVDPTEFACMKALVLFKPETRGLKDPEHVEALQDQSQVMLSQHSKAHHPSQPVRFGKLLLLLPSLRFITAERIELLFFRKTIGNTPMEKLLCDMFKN
NR1D1 modulator: modulates human Rev-erb alpha binding to DNA; AID 1259318; P20393; Rev-erbα–FITC-DNA binding, fluorescence polarization, 90 min; actives 0.79% (n = 370,000); activity, % at 10 µM;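 active = activity above about 14%, limit read from the data; passing the limit was not always enough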;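 also: 0% = DMSO wells with 35 nM protein and 100% = DMSO wells with 750 nM protein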
PG9 binder: small molecules binding HIV-1 gp120 antibody PG9. TR-FRET gp120-PG9 antibody binding. inhibition, % at 6.7 µM. actives 0.43% (n = 360,000); in the data active = inhibition above about 8.5%
NR2E3 ag-2: agonists of human nuclear receptor NR2E3; actives 0.12% (n = 320,000); AID 2300; GST-NR2E3/biotin-RetCOR TR-FRET, 1536-well; inhibition of corepressor binding, % at 4.78 µM; Q9Y5X4;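 active = percent inhibition above the cutoff of mean plus 3 SD of all tested compounds, set per screening campaign, cut at about 20% in these data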;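 also: 0% = DMSO wells and 100% = biotin wells as full block of FRET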
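Material: NR2E3–RetCOR corepressor complex / Incubation: Compound–protein incubation for 5 h at 4 °C / Dosing: compound at 4.8 µM, single dose / Detection: time-resolved FRET / Benchmarks: high control biotin, low control 0.6% DMSO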
NR1D1 mod conf: Rev-erb alpha (human) modulation, hit confirmation; shares compounds with NR1D1 modulator; actives 61% (n = 3,000); AID 1259319; activation, % at 25 µM; Rev-erb alpha FITC-DNA binding, fluorescence polarization, 90 min;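 active = activation at or above a set limit, or at least 3 SD above the negative control mean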;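 also: 0% = 35 nM protein with DMSO and 100% = 750 nM protein high control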
RORg counter: counter-screen for Rev-erb alpha modulators: RORgamma DNA binding. shares compounds with NR1D1 modulator. purified RORgamma protein-FITC-DNA binding, fluorescence polarization. IC50, µM. actives 8% (n = 910). AID 1259320;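 active = Compounds whose fitted half-maximal concentration for disrupting protein-DNA binding is below 10 micromolar; the record names Rev-erb in its text, so the target is in doubt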
Active calls of the source: *; x = not tested or not shown.

SMILES	NR2E3 ag-1	NR1D1 modulator	PG9 binder	NR2E3 ag-2	NR1D1 mod conf	others
COc1ccc(C(=O)COC(=O)CCN2C(=O)C3C4C=CC(C5CC45)C3C2=O)cc1 (centres undefined)	2.7	-1.0	-0.8	-0.1	x
CCOC(=O)c1sc(=NC(=O)c2cc(OC)c(OC)c(OC)c2)n(C)c1C	9.9	30.3*	28.2*	-0.8	-4.0
O=C(N1CCOCCOc2ccccc2OCCOCC1)C(F)(F)F	-12.5	-1.1	-1.4	-4.9	x
Cc1nn(-c2ccccc2)c(Cl)c1/C=N/Nc1nncc(=O)[nH]1	4.6	25.4*	-3.6	-0.1	17.8
COC(=O)Cc1c(C(=O)OC)nnn1-c1ccc(OC(F)(F)F)cc1	-21.6	-1.9	-1.2	-0.3	x
CC1CN(C(=O)C2CC(=O)N(c3ccc(Cl)cc3)C2)CC(C)O1 (centres undefined)	-10.6	-3.3	1.5	2.7	x
N#Cc1c(N)nc(SCC(=O)C23CC4CC(CC(C4)C2)C3)c(C#N)c1-c1ccc(Cl)cc1	-27.9	81.1*	-1.0	0.1	43.6*	RORg counter=>40
CC(=O)c1ccc(Oc2nc3c(c(=O)n(C)c(=O)n3C)n2C)cc1	-1.4	4.4	0.0	-2.4	x
COC(=O)c1c(-c2cccc3ccccc23)csc1NC(=O)Cc1ccc(OC)c(OC)c1	23.7	19.5*	-1.2	1.8	30.0*
Cc1cc(Nc2ccccc2)cc(=O)n1C	9.5	-4.7	-2.2	0.0	x
CCOC(=O)c1ccc(N/C=C\C(=O)c2cccc(OC)c2)cc1	-45.3	26.6*	2.2	1.6	4.7
N=C(N)N1CCc2ccccc2C1	x	-0.1	x	1.3	x
Cc1ccc(N2CCN(S(=O)(=O)c3cccs3)CC2C)cc1 (centres undefined)	-14.5	3.0	-2.0	-2.9	x
CCCc1c(C(=O)N/N=C/c2ccc(C)o2)nnn1-c1nonc1N	-19.3	-3.7	1.9	x	x
C=CCNc1nc(NCc2ccc(NC(C)=O)cc2)c2sc(-c3ccccc3)cc2n1	-84.2	65.5*	-0.6	x	75.9*	RORg counter=>40
Cc1c(C)c2ccc(Oc3ccc([N+](=O)[O-])cc3C(F)(F)F)c(C)c2oc1=O	-21.9	-1.8	-1.7	0.9	x
Cc1ccc(-c2cc(-c3n[nH]c(=S)o3)c3ccccc3n2)cc1	-10.3	-2.2	-0.4	0.5	x
CC(c1nc2ccccc2[nH]1)n1c(=O)c(-c2cccs2)nc2ccccc21 (centres undefined)	x	30.4*	0.1	x	18.4*
N#Cc1ccccc1S(=O)(=O)N1CCN(C(=O)Cc2coc3cc(O)ccc23)CC1	21.7	-3.3	0.1	2.8	x
COc1ccc2oc(C(=O)OCC(=O)/C(C#N)=C(\C)N)c(C)c2c1	4.2	19.5*	-0.3	0.6	13.6
CCc1cc(-c2n[nH]c(C)c2-c2nc3ccccc3s2)c(O)cc1OCC(=O)NN	2.6	13.4*	1.2	3.8	3.9
COc1cc(C(=O)Nc2cccc(-c3nc4cc(C)ccc4o3)c2)cc(OC)c1OC	-14.4	61.1*	0.6	-0.8	54.4*	RORg counter=>40
CCCN(CCC)Cc1c(C(=O)N/N=C/c2ccc(C)o2)nnn1-c1nonc1N	-14.1	30.6*	2.1	2.4	8.0
CC(C)(C=O)Cc1cc(C(C)(C)C)c(O)c(C(C)(C)C)c1	3.6	21.5*	-1.3	5.1	18.8*
CC(=O)Nc1ccc(NC(=O)CNC(=O)c2sc3ccccc3c2Cl)cc1	-14.1	-6.9	-0.3	-31.2	x
SMILES	NR2E3 ag-1	NR1D1 modulator	PG9 binder	NR2E3 ag-2	NR1D1 mod conf	others
CN1C(=O)c2cc(NS(C)(=O)=O)ccc2OC[C@H]2O[C@@H](CC(=O)NCc3ccc(-c4ccccc4)cc3)CC[C@@H]21	x	83.0*	x	x	20.0*
CC(=O)Nc1ccc(S(=O)(=O)NCc2nnnn2-c2ccc(Cl)cc2)cc1	3.6	-3.3	-0.3	-3.1	x
COc1ccc(C2=CN3CCCCC3CC2=O)cc1OC (centres undefined)	-45.5	-6.5	-3.7	x	x
COc1ccccc1/C=C/C(=O)NCC(=O)N/N=C(/C)c1ccc(Cl)cc1	-0.1	4.4	0.3	-0.1	x
Cc1ccc2[nH]cc(S(=O)(=O)c3ccc(C)c(C)c3)c(=O)c2c1	11.6	56.2*	-2.3	-4.0	33.2*	RORg counter=>40
CC(=O)N1c2ccc(S(=O)(=O)N3CCC(C(=O)Nc4ccccn4)CC3)cc2CC1C (centres undefined)	5.9	-4.3	0.0	-0.1	x
CC(C)(C#N)Cc1cc(CC(C)(C)C#N)cc(C(C)(C)C)c1	-15.8	21.7*	-0.3	2.8	43.1*	RORg counter=>40
COc1ccc(-c2ccc(=O)n(CC(=O)Nc3ccc4c(c3)OCCO4)n2)cc1	1.2	17.8*	1.3	-1.8	10.9
Cc1c(/C(O)=C2/C(=O)C(=O)N(CCN3CCOCC3)C2c2cccs2)cnn1-c1ccccc1 (centres undefined)	15.9	21.2*	4.9	6.1	25.6*
CN1C(=O)c2cc(NC(=O)Nc3ccccc3F)ccc2OC[C@H]2O[C@@H](CC(=O)NCc3ccc(-c4ccccc4)cc3)CC[C@@H]21	x	106.5*	x	x	69.5*	RORg counter=>40
COc1ccc(C2C(C#N)=C(C)NC3=C2C(=O)c2ccccc23)cc1 (centres undefined)	-12.3	81.2*	-0.7	2.6	53.6*	RORg counter=>40
Cn1cc(Cl)c(C(=O)Nc2nc3ccc(Cl)cc3s2)n1	-40.9	83.2*	8.3	-1.6	24.6*
CCN(CC)Cc1c(C(=O)N/N=C/c2ccc(OCc3ccccc3C)cc2)nnn1-c1nonc1N	-81.0	0.4	-2.3	-0.4	x
COc1ccc(C2NC(=O)NC(C)=C2C(=O)OC2CCCC(C)C2)cc1 (centres undefined)	8.2	18.4*	1.7	6.5	8.4
Cc1cc(=O)oc2cc(OCC(=O)Nc3ccc(F)cc3F)ccc12	-19.4	20.9*	1.3	x	-1.2
CC(C)(C)S(=O)N1C[C@H]2CC(=O)C=C2[C@@H]1CCO (some centres undefined)	x	-0.8	-0.4	x	x
CCc1nc(SCC(=O)Nc2cc(C)ccc2OC)c2c(C)c(C)sc2n1	-26.0	18.0*	-0.8	-1.6	7.9
Cc1ccc(C(=O)Nc2ccc(CC(=O)O)cc2)o1	-9.9	-3.0	1.5	-2.0	x
Cc1ccc(-n2c(N)c(C#N)c(-c3ccc(Cl)cc3)c(C#N)c2=O)cc1	4.4	49.3*	0.1	1.9	39.4*	RORg counter=>40
Cc1ccc(CNC(=O)c2cn(C3CCCC3)c(=O)c3c2c2ccccc2n3C)o1	x	x	x	-0.1	x
O=C(COC(=O)C1=COCCO1)Nc1cc(C(F)(F)F)ccc1Cl	-7.1	3.2	-3.5	x	x
Brc1ccccc1OCCCCn1cnc2ccccc21	29.2	7.8	2.1	-2.5	x
COc1cc2ncnc(NCc3ccccc3)c2cc1OC	-7.9	2.7	-0.8	0.1	x
COCCCN(CC(=O)Nc1ccc(N2CCOCC2)cc1)S(=O)(=O)c1ccc(Cl)cc1	-1.1	-7.4	-0.5	-2.0	x
C=CCN(C(=O)CCS(=O)(=O)c1cccc2nsnc12)c1ccccc1	-6.1	-1.2	-2.0	2.8	x
Cn1c2ccccc2c2cc(C(=O)OCC(=O)N3CC(=O)Nc4ccccc43)sc21	-14.1	73.8*	2.0	2.5	62.0*
